Data taken from ChEMBL document CHEMBL2046373, “Discovery of a potent thiadiazole class of histamine h3 receptor antagonist for the treatment of diabetes” (ACS Med Chem Lett, 2012).

Columns and labels:
[1] = target: Histamine H3 receptor (Homo sapiens, UniProt Q9Y5N1); experiment: Displacement of [3H]-N-alpha-methylhistamine from human recombinant histamine H3 receptor after 30 mins by scintillation counting
[2] = target: Histamine H3 receptor (Mus musculus, UniProt P58406); experiment: Displacement of [3H]-N-alpha-methylhistamine from mouse recombinant histamine H3 receptor after 30 mins by scintillation counting
[3] = target: hERG (KCNH2) (Homo sapiens, UniProt Q12809); experiment: Inhibition of human ERG at 10 uM by high-throughput rubidium efflux assay
[4] = target: T1, Cytochrome P450 3A4 (Homo sapiens, UniProt P08684); experiment: Inhibition of CYP3A4 under preincubation conditions; assay type: ADME; details: read-out: INH
[5] = target: T1, Cytochrome P450 3A4; experiment: Inhibition of CYP3A4 under co-incubation conditions; assay type: ADME; details: read-out: INH
[6] = target: T2, Cytochrome P450 2D6 (Homo sapiens, UniProt P10635); experiment: Inhibition of CYP2D6 under preincubation conditions; assay type: ADME
[7] = target: T2, Cytochrome P450 2D6; experiment: Inhibition of CYP2D6 under co-incubation conditions; assay type: ADME; details: read-out: INH
[8] = target: T3, Cytochrome P450 2C9 (Homo sapiens, UniProt P11712); experiment: Inhibition of CYP2C9 under preincubation conditions; assay type: ADME; details: read-out: INH
[9] = target: T3, Cytochrome P450 2C9; experiment: Inhibition of CYP2C9 under co-incubation conditions; assay type: ADME; details: read-out: INH
[10] = test system: Mus musculus; experiment: Ex vivo receptor occupancy of histamine H3 receptor in ICR mouse brain cortex using [3H]- N-alpha-Methylhistamine at 30 mg/kg, po after 30 mins by scintillation counting; assay type: functional
[11] = Drug level in ICR mouse brain at 30 mg/kg, po after 4 hrs; assay type: ADME, organism-based; set-up: dose 30 mg/kg, route oral; details: read-out: Drug uptake
Procedure, shortened: (§1)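 ICR mice were given a single 30 mg/kg oral dose. Total brain and plasma concentrations were measured 4 h later, and the brain/plasma ratio was taken from these levels.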

[12] = Cmax in ICR mouse plasma at 30 mg/kg, po after 4 hrs; assay type: ADME, organism-based; set-up: dose 30 mg/kg, route oral; procedure, shortened: as §1
[13] = AUC (0 to 6 hrs) in rat at 10 mg/kg, po; assay type: ADME, organism-based; set-up: time < 6 hr, dose 10 mg/kg, route oral; details: plasma
[14] = test system: Mus musculus; experiment: Antihyperglycemic activity in STZ-induced type 2 diabetic model of ICR mouse assessed as reduction of non-fasting blood glucose level at 30 mg/kg, po qd for 2 days; assay type: functional
Procedure, shortened: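 Streptozotocin-diabetic ICR mice (STZ 80 mg/kg ip; blood glucose 250–500 mg/dL) received oral dosing at 30 mg/kg once daily. Non-fasting glucose was read daily before each dose. Data are mean ± SEM, n = 12/group, compared with vehicle (0) controls.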

[15] = Ratio of drug level in brain to plasma in ICR mouse; assay type: ADME; details: read-out: BPR; procedure, shortened: as §1
[16] = test system: Mus musculus; experiment: Antihyperglycemic activity in po dosed STZ-induced type 2 diabetic model of ICR mouse assessed as reduction of HbA1c level administered qd for 12 days; assay type: functional, organism-based
Procedure, shortened: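 STZ diet-induced obese type 2 diabetic mice were dosed orally once daily for 12 days at 10 and 30 mg/kg. The end point was change in glycated hemoglobin (HbA1c), compared with vehicle (0) controls.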

T2 sequence (P10635 whole entry): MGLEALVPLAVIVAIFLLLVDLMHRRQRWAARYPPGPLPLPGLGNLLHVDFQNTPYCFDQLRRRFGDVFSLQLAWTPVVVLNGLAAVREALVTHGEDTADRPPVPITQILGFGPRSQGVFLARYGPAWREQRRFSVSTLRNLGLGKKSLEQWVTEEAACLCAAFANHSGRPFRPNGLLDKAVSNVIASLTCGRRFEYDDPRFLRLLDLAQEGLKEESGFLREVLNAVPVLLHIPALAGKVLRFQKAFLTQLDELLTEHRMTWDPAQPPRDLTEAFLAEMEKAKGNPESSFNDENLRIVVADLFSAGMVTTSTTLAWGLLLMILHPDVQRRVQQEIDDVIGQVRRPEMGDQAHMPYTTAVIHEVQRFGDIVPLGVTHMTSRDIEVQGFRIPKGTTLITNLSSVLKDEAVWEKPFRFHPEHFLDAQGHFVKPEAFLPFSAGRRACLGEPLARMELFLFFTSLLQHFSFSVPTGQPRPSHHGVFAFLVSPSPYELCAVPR
Sequence of Histamine H3 receptor (Mus musculus, UniProt P58406) (P58406 whole entry): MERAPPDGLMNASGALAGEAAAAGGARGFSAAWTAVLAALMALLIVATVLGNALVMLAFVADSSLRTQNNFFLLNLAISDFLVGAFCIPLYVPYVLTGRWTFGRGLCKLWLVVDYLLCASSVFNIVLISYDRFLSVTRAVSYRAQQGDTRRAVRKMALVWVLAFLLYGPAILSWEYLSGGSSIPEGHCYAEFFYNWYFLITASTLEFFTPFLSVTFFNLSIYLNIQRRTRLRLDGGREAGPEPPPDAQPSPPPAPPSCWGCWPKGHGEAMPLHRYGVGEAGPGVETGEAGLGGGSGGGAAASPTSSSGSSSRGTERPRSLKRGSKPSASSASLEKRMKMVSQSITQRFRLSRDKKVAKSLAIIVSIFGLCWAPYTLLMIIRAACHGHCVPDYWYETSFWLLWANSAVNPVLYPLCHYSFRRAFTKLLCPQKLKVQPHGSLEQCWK
Sequence of hERG (KCNH2) (Q12809 whole entry): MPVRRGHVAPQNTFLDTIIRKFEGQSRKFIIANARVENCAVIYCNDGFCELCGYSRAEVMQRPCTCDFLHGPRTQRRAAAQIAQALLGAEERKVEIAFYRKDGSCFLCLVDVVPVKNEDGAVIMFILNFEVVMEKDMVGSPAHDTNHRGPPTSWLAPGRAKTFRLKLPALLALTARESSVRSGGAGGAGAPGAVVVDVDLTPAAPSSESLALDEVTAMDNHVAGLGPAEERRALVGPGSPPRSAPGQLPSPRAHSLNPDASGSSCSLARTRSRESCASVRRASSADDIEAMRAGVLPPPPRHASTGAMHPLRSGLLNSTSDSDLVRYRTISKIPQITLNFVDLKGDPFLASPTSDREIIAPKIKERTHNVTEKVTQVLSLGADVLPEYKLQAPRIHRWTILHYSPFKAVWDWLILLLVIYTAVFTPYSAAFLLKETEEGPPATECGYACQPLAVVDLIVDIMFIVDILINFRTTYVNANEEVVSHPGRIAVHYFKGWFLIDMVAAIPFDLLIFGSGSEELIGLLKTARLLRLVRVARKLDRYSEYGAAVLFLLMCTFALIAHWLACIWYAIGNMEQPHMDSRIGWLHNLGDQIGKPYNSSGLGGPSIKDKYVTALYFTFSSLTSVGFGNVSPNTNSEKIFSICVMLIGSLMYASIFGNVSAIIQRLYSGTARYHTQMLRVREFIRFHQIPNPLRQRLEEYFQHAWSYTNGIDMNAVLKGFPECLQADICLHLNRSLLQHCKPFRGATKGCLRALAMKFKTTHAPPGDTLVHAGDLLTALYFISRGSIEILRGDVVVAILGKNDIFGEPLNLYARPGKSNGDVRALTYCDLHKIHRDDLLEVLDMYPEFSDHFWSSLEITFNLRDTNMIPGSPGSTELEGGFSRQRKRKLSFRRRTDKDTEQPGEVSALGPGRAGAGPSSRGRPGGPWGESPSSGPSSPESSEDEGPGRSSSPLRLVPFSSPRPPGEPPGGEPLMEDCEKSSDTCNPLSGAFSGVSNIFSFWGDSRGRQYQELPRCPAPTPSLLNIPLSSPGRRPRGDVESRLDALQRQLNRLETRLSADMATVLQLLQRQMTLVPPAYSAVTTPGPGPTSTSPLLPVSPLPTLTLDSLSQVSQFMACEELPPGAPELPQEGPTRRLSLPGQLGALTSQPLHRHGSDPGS
T1 sequence (P08684 whole entry): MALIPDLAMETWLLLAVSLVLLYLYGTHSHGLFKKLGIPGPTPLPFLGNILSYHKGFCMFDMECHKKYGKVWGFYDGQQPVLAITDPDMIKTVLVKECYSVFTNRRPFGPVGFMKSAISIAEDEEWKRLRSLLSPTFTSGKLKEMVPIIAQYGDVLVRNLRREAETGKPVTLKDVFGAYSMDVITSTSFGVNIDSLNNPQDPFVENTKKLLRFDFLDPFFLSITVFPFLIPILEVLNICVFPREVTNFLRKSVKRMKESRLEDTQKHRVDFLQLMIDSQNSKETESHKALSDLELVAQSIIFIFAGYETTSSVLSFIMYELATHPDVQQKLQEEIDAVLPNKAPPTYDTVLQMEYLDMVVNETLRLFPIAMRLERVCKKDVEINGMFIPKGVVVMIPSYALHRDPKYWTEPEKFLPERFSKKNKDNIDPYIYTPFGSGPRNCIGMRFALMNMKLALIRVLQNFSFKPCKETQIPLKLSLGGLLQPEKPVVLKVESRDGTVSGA
Sequence of Histamine H3 receptor (Homo sapiens, UniProt Q9Y5N1) (Q9Y5N1 whole entry): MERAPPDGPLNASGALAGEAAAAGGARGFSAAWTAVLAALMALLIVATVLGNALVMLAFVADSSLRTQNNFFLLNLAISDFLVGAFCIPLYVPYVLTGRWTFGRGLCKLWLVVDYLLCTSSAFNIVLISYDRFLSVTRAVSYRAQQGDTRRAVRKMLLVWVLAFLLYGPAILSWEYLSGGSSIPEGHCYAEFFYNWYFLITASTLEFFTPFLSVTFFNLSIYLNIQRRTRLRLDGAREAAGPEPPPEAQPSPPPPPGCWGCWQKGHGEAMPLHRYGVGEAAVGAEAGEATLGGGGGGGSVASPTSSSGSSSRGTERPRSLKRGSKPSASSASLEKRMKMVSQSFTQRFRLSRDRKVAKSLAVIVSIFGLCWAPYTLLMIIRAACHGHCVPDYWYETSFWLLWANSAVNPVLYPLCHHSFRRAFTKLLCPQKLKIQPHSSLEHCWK
T3 sequence (P11712 whole entry): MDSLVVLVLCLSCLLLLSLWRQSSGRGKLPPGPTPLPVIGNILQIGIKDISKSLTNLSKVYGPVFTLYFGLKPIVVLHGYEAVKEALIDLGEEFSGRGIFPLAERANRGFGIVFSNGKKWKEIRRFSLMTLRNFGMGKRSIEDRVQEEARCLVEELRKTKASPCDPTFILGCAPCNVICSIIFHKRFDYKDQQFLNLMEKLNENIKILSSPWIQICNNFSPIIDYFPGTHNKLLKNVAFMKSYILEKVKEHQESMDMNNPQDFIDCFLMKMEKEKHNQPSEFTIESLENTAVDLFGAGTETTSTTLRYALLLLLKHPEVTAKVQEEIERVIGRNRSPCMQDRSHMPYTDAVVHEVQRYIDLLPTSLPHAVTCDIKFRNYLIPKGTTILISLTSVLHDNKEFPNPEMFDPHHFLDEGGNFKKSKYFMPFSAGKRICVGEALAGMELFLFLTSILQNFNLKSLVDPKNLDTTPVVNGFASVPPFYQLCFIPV

| SMILES | Ki [1] | Ki [2] | also measured |
| --- | --- | --- | --- |
| c1ccc(C2CN(c3nnc(N4CCC(N5CCCCC5)CC4)s3)CCO2)nc1 (stereo in doubt; 5r) | 5 nM | 11 nM | – |
| O=C(Nc1nnc(N2CCC(N3CCCCC3)CC2)s1)NC1CCCC1 | – | 47 nM | – |
| O=C1N(c2nnc(N3CCC(N4CCCCC4)CC3)s2)CCN1C1CCCC1 | 34 nM | 53 nM | – |
| COC1CCCN(c2nnc(N3CCC(N4CCCCC4)CC3)s2)C1 (stereo unspecified) | 37 nM | 46 nM | – |
| C1=C(c2ccccn2)CCCN1c1nnc(N2CCC(N3CCCCC3)CC2)s1 | 3 nM | 5 nM | inhibition at 10 µM [3]: 54%; IC50 [4]: > 20000 nM; IC50 [5]: > 20000 nM; INH [6]: > 20 µM; IC50 [7]: > 20000 nM; IC50 [8]: > 20000 nM; IC50 [9]: > 20000 nM; Activity [10]: 85%; concentration at 4 h [11]: 1040 ng/g; Cmax [12]: 1470 ng/mL |
| C1=C(c2ccccn2)CN(c2nnc(N3CCC(N4CCCCC4)CC3)s2)CC1 | 12 nM | 49 nM | – |
| O=C1N(c2ccccc2)CCCN1c1nnc(N2CCC(N3CCCCC3)CC2)s1 | 30 nM | 32 nM | – |
| c1ccc(C2CCCN(c3nnc(N4CCC(N5CCCCC5)CC4)s3)C2)cc1 (stereo unspecified) | 75 nM | 110 nM | – |
| CC1CN(c2nnc(N3CCC(N4CCCCC4)CC3)s2)CC(C)O1 (stereo unspecified) | 53 nM | 35 nM | AUC(0-t) at 6 h [13]: 4320 ng·h/mL |
| c1ccc(C2CN(c3nnc(N4CCC(N5CCCCC5)CC4)s3)CCO2)nc1 (single isomer, unassigned; enantiomer 2) [listing 1 of 2 here] | 3 nM | 4 nM | inhibition at 10 µM [3]: 26%; IC50 [4]: > 20000 nM; IC50 [5]: > 20000 nM; INH [6]: > 20 µM; IC50 [7]: > 20000 nM; IC50 [8]: > 20000 nM; IC50 [9]: > 20000 nM; Activity [10]: 74%; concentration at 4 h [11]: 24 ng/g; Cmax [12]: 1500 ng/mL; Activity [14]: 104.5 mg/dL; Kp [15]: 0.016 |
| c1cnc(C2CN(c3nnc(N4CCC(N5CCCCC5)CC4)s3)CCO2)cn1 (stereo unspecified) | 8 nM | 16 nM | – |
| OC1CCCN(c2nnc(N3CCC(N4CCCCC4)CC3)s2)C1 (stereo unspecified) | 46 nM | 68 nM | – |
| c1ccc(C2CN(c3nnc(N4CCC(N5CCCCC5)CC4)s3)CCO2)nc1 (stereo in doubt; 5t) | 34 nM | 67 nM | – |
| O=C1CCCCN1c1nnc(N2CCC(N3CCCCC3)CC2)s1 | 120 nM | 120 nM | – |
| FC1(c2ccccn2)CCCN(c2nnc(N3CCC(N4CCCCC4)CC3)s2)C1 (stereo unspecified) | 4 nM | 7 nM | inhibition at 10 µM [3]: 16%; IC50 [4]: > 20000 nM; IC50 [5]: > 20000 nM; INH [6]: > 20 µM; IC50 [7]: > 20000 nM; IC50 [8]: > 20000 nM; IC50 [9]: > 20000 nM; Activity [10]: 92%; concentration at 4 h [11]: 674 ng/g; Cmax [12]: 2970 ng/mL; Activity [14]: 67.91 mg/dL; Kp [15]: 0.227 |
| OC1(c2ncccn2)CCCN(c2nnc(N3CCC(N4CCCCC4)CC3)s2)C1 (stereo unspecified) | 67 nM | 77 nM | – |
| FC1(F)CCN(c2nnc(N3CCC(N4CCCCC4)CC3)s2)CC1 | 15 nM | 18 nM | AUC(0-t) at 6 h [13]: 2490 ng·h/mL |
| OC1(c2ccccn2)CCCN(c2nnc(N3CCC(N4CCCCC4)CC3)s2)C1 (stereo unspecified) | 53 nM | 55 nM | – |
| c1ccc(C2CN(c3nnc(N4CCC(N5CCCCC5)CC4)s3)CCO2)nc1 (single isomer, unassigned; enantiomer 2) [listing 2 of 2 here] | – | – | Activity [16]: Dose-dependent effect |
| FC1CCCN(c2nnc(N3CCC(N4CCCCC4)CC3)s2)C1 (stereo unspecified) | 66 nM | 56 nM | – |
| C1=C(c2ncccn2)CN(c2nnc(N3CCC(N4CCCCC4)CC3)s2)CC1 | 14 nM | 44 nM | – |
| FC1(F)CCN(c2nnc(N3CCC(N4CCCCC4)CC3)s2)C1 | 61 nM | 61 nM | AUC(0-t) at 6 h [13]: 545 ng·h/mL |
| COC1(c2ccccn2)CCCN(c2nnc(N3CCC(N4CCCCC4)CC3)s2)C1 (stereo unspecified) | 11 nM | 54 nM | – |
